Test results published in ChEMBL document CHEMBL5325402, “Exploration of novel hexahydropyrrolo[1,2-e]imidazol-1-one derivatives as antiviral agents against ZIKV and USUV” (Eur J Med Chem, 2023).
In brackets after ≈: the same amount, converted by molar mass. Several values for one entry are separate records, joined by “and”; a condition that tells them apart may be missing. Identical values can stand only once. Each block holds one molecule with its values, some of them ahead of it. Activity calls are given as the source filed them. No cut-off for these calls is given here.

Tests used:
Zika virus [1] = assay: Antiviral activity against ZIKV MR766 infected in African green monkey Vero cells assessed as viral growth inhibition at 11 to 100 uM pretreated with virus for 1 hr followed by infection of cells with compound treated-virus for 30 hrs by focus reduction assay; assay type: functional, organism-based; conditions: dose 11-100 µM, time 31.0 hrs
Procedure, shortened: (§1)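 Screening focus reduction assay. Vero cells were seeded 1.2 × 10^4/well. ZIKV MR766 or USUV (MOI 0.02) was preincubated 1 h at 37 °C with 100, 33 or 11 μM compound, then added to cells for 30 h (ZIKV) or 20 h (USUV). Cells were fixed in acetone-methanol and immunostained with anti-flavivirus E 4G2 plus a peroxidase secondary. Foci counted microscopically; % infection versus DMSO-matched untreated wells. Medium contained 2% FBS.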

Usutu virus [2] = assay: Antiviral activity against USUV 3345 isolate Arb276 infected in African green monkey Vero cells assessed as viral growth inhibition at 11 to 100 uM pretreated with virus for 1 hr followed by infection of cells with compound treated-virus for 20 hrs by focus reduction assay; assay type: functional, organism-based; conditions: dose 11-100 µM, time 21.0 hrs; procedure, shortened: as §1
Usutu virus [3] = assay: Antiviral activity against USUV 3345 isolate Arb276 infected in African green monkey Vero cells assessed as reduction in viral replication pretreated with virus for 1 hr followed by infection of cells with compound treated-virus for 20 hrs by focus reduction assay; assay type: functional, organism-based
Zika virus [4] = assay: Antiviral activity against ZIKV MR766 infected in African green monkey Vero cells assessed as reduction in viral replication pretreated with virus for 1 hr followed by infection of cells with compound treated-virus for 30 hrs by focus reduction assay; assay type: functional, organism-based
[5] = Cytotoxicity against African green monkey Vero cells infected with USUV 3345 isolate Arb276 pretreated with virus for 1 hr followed by infection of cells with compound treated-virus for 20 hrs by MTS assay; assay type: toxicity, cell-based; conditions: chlorocebus sabaeus
Procedure, shortened: (§2)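 MTS viability assay. Cells were treated under the same conditions as the antiviral assays. Absorbance was expressed as % of medium-only cells, and CC50 was derived from the curve. Seeding densities were 1.2 × 10^4/well for Vero, 1.3 × 10^4/well for A549 and 1.6 × 10^4/well for Huh7. DMEM with 2% FBS.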

[6] = Cytotoxicity against African green monkey Vero cells infected with ZIKV MR766 pretreated with virus for 1 hr followed by infection of cells with compound treated-virus for 30 hrs by MTS assay; assay type: toxicity, cell-based; conditions: chlorocebus sabaeus; procedure, shortened: as §2
[7] = Selectivity index, ratio of CC50 for African green monkey Vero cells infected with ZIKV MR766 to EC50 for ZIKV MR766 infected in African green monkey Vero cells; assay type: toxicity, cell-based; conditions: read-out: Ratio CC50/EC50
[8] = Selectivity index, ratio of CC50 for African green monkey Vero cells infected with USUV 3345 isolate Arb276 to EC50 for USUV 3345 isolate Arb276 infected in African green monkey Vero cells; assay type: toxicity, cell-based; conditions: read-out: Ratio CC50/EC50
Zika virus [9] = assay: Antiviral activity against ZIKV HPF2013 infected in African green monkey Vero cells assessed as reduction in viral replication pretreated with virus for 1 hr followed by infection of cells with compound treated-virus for 30 hrs by focus reduction assay; assay type: functional, organism-based
[10] = Cytotoxicity against African green monkey Vero cells infected with ZIKV HPF2013 pretreated with virus for 1 hr followed by infection of cells with compound treated-virus for 30 hrs by MTS assay; assay type: toxicity, cell-based; conditions: chlorocebus sabaeus; procedure, shortened: as §2
[11] = Selectivity index, ratio of CC50 for African green monkey Vero cells infected with ZIKV HPF2013 to EC50 for ZIKV HPF2013 infected in African green monkey Vero cells; assay type: toxicity, cell-based; conditions: read-out: Ratio CC50/EC50
Zika virus [12] = assay: Antiviral activity against ZIKV MR766 infected in African green monkey Vero cells assessed as viral growth inhibition at 33 uM pretreated with virus for 1 hr followed by infection of cells with compound treated-virus for 30 hrs by focus reduction assay relative to control; assay type: functional; conditions: time 31 hrs
Procedure, shortened: (§3)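 Virus (MOI 0.02) preincubated with compound 1 h at 37 °C, then mixture put on Vero cells (1.2 × 10^4/well, seeded the day before) in DMEM with 2% FBS for 30 h (ZIKV) or 20 h (USUV) at 37 °C. Fixed in cold acetone-methanol, foci immunostained with anti-flavivirus E 4G2 antibody and counted. % infection is relative to DMSO-treated wells. Screen used 100, 33 and 11 μM.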

Usutu virus [13] = assay: Antiviral activity against USUV 3345 isolate Arb276 infected in African green monkey Vero cells assessed as viral growth inhibition at 33 uM pretreated with virus for 1 hr followed by infection of cells with compound treated-virus for 20 hrs by focus reduction assay relative to control; assay type: functional; conditions: Usutu virus, 3345, Vero, time 21 hrs; procedure, shortened: as §3
[14] = Solubility in i-propanol at 25 degreeC; assay type: physicochemical
[15] = Solubility in DMSO at 25 degreeC; assay type: physicochemical
[16] = Aqueous solubility in deionized water containing 1.38% DMSO; assay type: physicochemical
Usutu virus [17] = assay: Antiviral activity against USUV 3345 isolate Arb276 infected in human A549 cells assessed as reduction in viral replication pretreated with virus for 1 hr followed by infection of cells with compound treated-virus for 20 hrs by focus reduction assay; assay type: functional, organism-based; conditions: Usutu virus, 3345, A549
Procedure, shortened: (§4)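 Dose-response: serial dilutions (100 to 0.13 μM) preincubated 1 h at 37 °C with virus (MOI 0.02), then added to cells for 20 h (USUV) or 30 h (ZIKV) in 2% FBS DMEM. Cells per well: Vero 1.2 × 10^4, A549 1.3 × 10^4, Huh7 1.6 × 10^4. Foci immunostained and counted. EC50/EC90 fitted by variable-slope sigmoidal curve, mean of three independent experiments.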

Zika virus [18] = assay: Antiviral activity against ZIKV MR766 infected in human A549 cells assessed as reduction in viral replication pretreated with virus for 1 hr followed by infection of cells with compound treated-virus for 30 hrs by focus reduction assay; assay type: functional, organism-based; procedure, shortened: as §4
Usutu virus [19] = assay: Antiviral activity against USUV 3345 isolate Arb276 infected in human Huh-7 cells assessed as reduction in viral replication pretreated with virus for 1 hr followed by infection of cells with compound treated-virus for 20 hrs by focus reduction assay; assay type: functional, organism-based; conditions: Usutu virus, 3345, Huh-7; procedure, shortened: as §4
Zika virus [20] = assay: Antiviral activity against ZIKV MR766 infected in human Huh-7 cells assessed as reduction in viral replication pretreated with virus for 1 hr followed by infection of cells with compound treated-virus for 30 hrs by focus reduction assay; assay type: functional, organism-based; procedure, shortened: as §4
[21] = Cytotoxicity against human A549 cells infected with USUV 3345 isolate Arb276 pretreated with virus for 1 hr followed by infection of cells with compound treated-virus for 20 hrs by MTS assay; assay type: toxicity, cell-based; procedure, shortened: as §2
[22] = Cytotoxicity against human A549 cells infected with ZIKV MR766 pretreated with virus for 1 hr followed by infection of cells with compound treated-virus for 30 hrs by MTS assay; assay type: toxicity, cell-based; procedure, shortened: as §2
[23] = Cytotoxicity against human Huh-7 cells infected with USUV 3345 isolate Arb276 pretreated with virus for 1 hr followed by infection of cells with compound treated-virus for 20 hrs by MTS assay; assay type: toxicity, cell-based; procedure, shortened: as §2
[24] = Cytotoxicity against human Huh-7 cells infected with ZIKV MR766 pretreated with virus for 1 hr followed by infection of cells with compound treated-virus for 30 hrs by MTS assay; assay type: toxicity, cell-based; procedure, shortened: as §2

Structure (SMILES): COc1ccc([C@H]2N(c3ccc([N+](=O)[O-])cc3)C(=O)[C@@H]3CCCN32)cc1O
Activity (Zika virus [1]): inactive | Activity (Usutu virus [2]): inactive

Structure (SMILES): O=C1[C@@H]2CCCN2[C@@H](c2cccc(O)c2)N1c1ccc([N+](=O)[O-])cc1
Activity (Zika virus [1]): inactive | Activity (Usutu virus [2]): inactive

Structure (SMILES): C=C1/C(=C\C=C2/CCC[C@]3(C)[C@@H]([C@H](C)/C=C/C=C/C(O)(CC)CC)CC[C@@H]23)C[C@@H](O)C[C@@H]1O [SEOCALCITOL]
EC50 (Usutu virus [3]; vero): 2.13 µM and 9.94 µM | EC50 (Zika virus [4]): 7.51 µM | CC50 at 21 h [5]: 11.9 µM | CC50 at 31 h [6]: 11 µM | selectivity ratio [7]: 1.5 | selectivity ratio [8]: 6 | EC50 (Zika virus [9]): 2.83 µM | CC50 at 31 h [10]: 11 µM | selectivity ratio [11]: 3.9

Structure (SMILES): COc1cc([C@H]2N(Nc3ccccc3)C(=O)[C@@H]3CCCN32)ccc1O
inhibition at 33 µM (Zika virus [12]): < 50% | inhibition at 33 µM (Usutu virus [13]): < 50%

solubility [14]: 1170 µg/mL (≈ 3.17 mM) | solubility [15]: 37500 µg/mL (≈ 102 mM) | solubility [16]: 518 µg/mL (≈ 1.4 mM)
Structure (SMILES): COc1cc([C@H]2N(c3ccc([N+](=O)[O-])cc3)C(=O)[C@@H]3CCCN32)ccc1O

Structure (SMILES): O=C1[C@@H]2CCCN2[C@@H](c2ccco2)N1Nc1ccc([N+](=O)[O-])cc1
Activity (Zika virus [1]): inactive | Activity (Usutu virus [2]): inactive

Structure (SMILES): O=C1[C@@H]2CCCN2[C@@H](Cc2ccc(O)c(O)c2)N1c1ccc([N+](=O)[O-])cc1
Activity (Zika virus [1]): inactive | Activity (Usutu virus [2]): inactive

Structure (SMILES): COc1cc([C@H]2N(Nc3ccc([N+](=O)[O-])cc3)C(=O)[C@@H]3CCCN32)ccc1O
Activity (Zika virus [1]): inactive | Activity (Usutu virus [2]): inactive

Structure (SMILES): O=C1[C@@H]2CCCN2[C@@H](c2ccco2)N1Nc1ccccc1
inhibition at 33 µM (Zika virus [12]): < 50% | inhibition at 33 µM (Usutu virus [13]): < 50%

Structure (SMILES): COc1ccc(C[C@H]2N(c3ccc([N+](=O)[O-])cc3)C(=O)[C@@H]3CCCN32)cc1O
Activity (Zika virus [1]): inactive | Activity (Usutu virus [2]): inactive

Structure (SMILES): O=C1[C@@H]2CCCN2[C@@H](c2ccc(O)c(O)c2)N1c1ccc([N+](=O)[O-])cc1
Activity (Zika virus [1]): inactive | Activity (Usutu virus [2]): inactive

Structure (SMILES): COc1cc(C[C@H]2N(c3ccc([N+](=O)[O-])cc3)C(=O)[C@@H]3CCCN32)ccc1O
Activity (Zika virus [1]): inactive | Activity (Usutu virus [2]): inactive

Structure (SMILES): COc1ccc([C@H]2N(c3ccc([N+](=O)[O-])cc3)C(=O)[C@@H]3CCCN32)cc1OC
Activity (Zika virus [1]): inactive | Activity (Usutu virus [2]): inactive

Structure (SMILES): O=C1[C@@H]2CCCN2[C@@H](Cc2ccc(O)cc2)N1c1ccc([N+](=O)[O-])cc1
Activity (Zika virus [1]): inactive | Activity (Usutu virus [2]): inactive

Structure (SMILES): COc1ccc(C[C@H]2N(Nc3ccc([N+](=O)[O-])cc3)C(=O)[C@@H]3CCCN32)cc1OC
Activity (Zika virus [1]): inactive | Activity (Usutu virus [2]): inactive

Structure (SMILES): CCN(CC)CCCC(C)Nc1ccnc2cc(Cl)ccc12 (stereo unspecified) [CHLOROQUINE]
EC50 (Usutu virus [3]; Usutu virus, 3345, Vero): 8.3 µM | EC90 (Usutu virus [3]; Usutu virus, 3345, Vero, time 21 hrs): 28.2 µM | EC50 (Zika virus [4]): 1.53 µM | EC90 (Zika virus [4]; time 31 hrs): 5.77 µM | EC50 (Usutu virus [17]): 4.24 µM | EC90 (Usutu virus [17]; time 21 hrs): 60.1 µM | EC50 (Zika virus [18]): 5.99 µM | EC90 (Zika virus [18]; time 31 hrs): 50.3 µM | EC50 (Usutu virus [19]): 4.82 µM | EC90 (Usutu virus [19]; time 21 hrs): 11.8 µM | EC50 (Zika virus [20]; MR766, Huh-7): 0.95 µM | EC90 (Zika virus [20]; MR766, Huh-7, time 31 hrs): 2.36 µM | CC50 at 21 h [5]: 115 µM | CC50 at 31 h [6]: 136 µM | CC50 at 21 h [21]: 144 µM | CC50 at 31 h [22]: 80.5 µM | CC50 at 21 h [23]: 75.5 µM | CC50 at 31 h [24]: 58.5 µM
